Experimental findings from the RNAGym collection of RNA variant scans (doi:10.1002/anie.201605470) are described below.

Sequences and labels used below:
B1: Osa-1-4 twister ribozyme (parent)
chain: CCGCCUAACACUGCCAAUGCCGGUCCCAAGCCCGGAUAAAAGUGGAGGGGGCGG

The variants in this data set derive from B1. The data set is described as follows: self-cleavage, relative activity (ratio to wild type); higher = more cleavage; co-transcriptional. The method in brief:
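A DNA template was synthesised for a 54-nucleotide twister ribozyme from Oryza sativa, with 97 % wild-type base and 1 % of each other base at each of the 48 positions downstream of the cleavage site. The ribozyme cleaved itself co-transcriptionally during 2 h of in vitro transcription at 37 °C. Reverse transcription with a template-switching oligonucleotide, PCR amplification and deep sequencing followed, and cleavage status came from reads with or without upstream sequence. Relative activity is the fraction cleaved normalised to wild type.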
In the case of A46C C11G, the self-cleavage turned out to be 0.03.
Take A46C C11A: the self-cleavage was found to be 0.04.
The same measure for A46C C11U: 0.05; for G44C G48U: 0.07.
Turning to G44C G48A, the self-cleavage was 0.08.
For G44C G48C, the self-cleavage turned out to be 0.08.
The same measure for G44A U43A: 0.88; for G44A U43C: 0.1.
The same measure for G44A U43G: 0.67; for G45C U37A: 0.05.
The same measure for G45C U37G: 0.07.
G45C U37C: the self-cleavage stood at 0.08.
The figure for G45U G48U is 0.04.
The figure for G45U G48A is 0.04; for G45U G48C it is 0.04.
The same measure for A46C C26G: 0.02; for A46C C26A: 0.02.
As to A46C C26U, the self-cleavage came to 0.05.
The same measure for G45C G49C: 0.04; for G45C G49A: 0.04; for G45C G49U: 0.03.
Turning to G45A G54C, the self-cleavage turned out to be 0.1.
As to G45A G54U, the self-cleavage is 0.34.
The same measure for G45A G54A: 0.15; for G45C G48U: 0.02; for G45C G48A: 0.03.
The same measure for G45C G48C: 0.04; for G45A U43C: 0.09.
Take G45A U43A: the self-cleavage amounted to 0.09.
G45A U43G: the self-cleavage amounted to 0.06.
The figure for A46C C9U is 0.02; for A46C C9A it is 0.03.
The same measure for A46C C9G: 0.05; for G44C G47A: 0.19.
For G44C G47U, the self-cleavage was 0.16.
As to G44C G47C, the self-cleavage was determined as 0.11.
The same measure for G44A U24A: 0.06.
On to G44A U24C, for which the self-cleavage amounted to 0.08.
The figure for G44A U24G is 0.03.
The same measure for G45U G50C: 0.07; for G45U G50U: 0.09; for G45U G50A: 0.12.
The figure for G44U G48U is 0.07.
Take G44U G48A: the self-cleavage came out at 0.06.
The figure for G44U G48C is 0.07.
The figure for A46C G23U is 0.03; for A46C G23C it is 0.02.
The figure for A46C G23A is 0.04; for G45U G47C it is 0.04; for G45U G47U it is 0.06.
Take G45U G47A: the self-cleavage was determined as 0.04.
The figure for A46C G45A is 0.05; for A46C G45U it is 0.02.
The same measure for A46C G45C: 0.03; for A46C G49U: 0.04.
The same measure for A46C G49C: 0.03; for A46C G49A: 0.04; for G44A U37C: 1.01.
With G44A U37A, the self-cleavage is 0.7.
The figure for G44A U37G is 1; for G45A U24A it is 0.03.
The figure for G45A U24G is 0.02; for G45A U24C it is 0.05.
The same measure for G45U U24C: 0.04; for G45U U24A: 0.04.
For G45U U24G, the self-cleavage was determined as 0.02.
The figure for G45U G54C is 0.06.
The same measure for G45U G54U: 0.2; for G45U G54A: 0.1.
The same measure for G45C U18C: 0.1; for G45C U18A: 0.06.
As to G45C U18G, the self-cleavage turned out to be 0.09.
The same measure for G44U U24C: 0.15.
The figure for G44U U24G is 0.04; for G44U U24A it is 0.09.
On to A46C G42C, for which the self-cleavage was determined as 0.04.
The figure for A46C G42U is 0.02; for A46C G42A it is 0.04.
For the variant A46C U18C, the self-cleavage turned out to be 0.06.
The figure for A46C U18A is 0.06.
The same measure for A46C U18G: 0.14; for G45A G47U: 0.06.
The figure for G45A G47A is 0.06.
On to G45A G47C, for which the self-cleavage came out at 0.05.
The figure for A46C A8U is 0.03; for A46C A8C it is 0.03.
As to A46C A8G, the self-cleavage was found to be 0.02.
The same measure for A46C C14U: 0.03.
For the variant A46C C14A, the self-cleavage worked out at 0.02.
The same measure for A46C C14G: 0.03; for G45U U18C: 0.14; for G45U U18A: 0.14.
The figure for G45U U18G is 0.19.
The same measure for A46C U24A: 0.02; for A46C U24G: 0.01.
For the variant A46C U24C, the self-cleavage was found to be 0.04.
The figure for G44A G51A is 0.79.
The same measure for G44A G51U: 0.28; for G44A G51C: 0.08; for G45C G50C: 0.07.
The figure for G45C G50U is 0.06; for G45C G50A it is 0.08.
As to A46C C25G, the self-cleavage came out at 0.02.
As for A46C C25A, the self-cleavage is 0.03.
In the case of A46C C25U, the self-cleavage was determined as 0.05.
The figure for G44A G48A is 0.07; for G44A G48U it is 0.06; for G44A G48C it is 0.06.
The figure for A46C C33G is 0.02; for A46C C33A it is 0.04; for A46C C33U it is 0.03.
The same measure for G44A U12A: 0.65; for G44A U12G: 0.28; for G44A U12C: 0.68.
Take G44C G54C: the self-cleavage came to 0.92.
Consider G44C G54A, for which the self-cleavage is 0.89.
As for G44C G54U, the self-cleavage worked out at 0.92.
As to A46C G19U, the self-cleavage came to 0.04.
The figure for A46C G19C is 0.02.
The same measure for A46C G19A: 0.05.
The same measure for G44A U18A: 0.84.
On to G44A U18G, for which the self-cleavage was 0.63.
The same measure for G44A U18C: 0.83; for G45A U37G: 0.58.
The same measure for G45A U37A: 0.25; for G45A U37C: 0.55; for G45A G48U: 0.05.
Turning to G45A G48A, the self-cleavage came to 0.06.
The same measure for G45A G48C: 0.04.
The figure for A46C G13A is 0.02; for A46C G13U it is 0.01.
The figure for A46C G13C is 0.01.
In the case of A46C A7G, the self-cleavage is 0.04.
The figure for A46C A7C is 0.03; for A46C A7U it is 0.02.
The figure for G45A G50U is 0.13.
Regarding G45A G50C, the self-cleavage was 0.06.
Regarding G45A G50A, the self-cleavage was found to be 0.23.
The figure for G44C U37G is 1.02; for G44C U37C it is 1; for G44C U37A it is 0.71.
The same measure for A46C G44C: 0.06; for A46C G44A: 0.05.
As to A46C G44U, the self-cleavage came out at 0.06.
The same measure for A46C C20A: 0.04.
Consider A46C C20U, for which the self-cleavage worked out at 0.07.
The figure for A46C C20G is 0.03; for G44A G50U it is 0.97; for G44A G50C it is 0.91.
The same measure for G44A G50A: 0.71.
A46C G48C: the self-cleavage was determined as 0.03.
In the case of A46C G48U, the self-cleavage was 0.02.
The figure for A46C G48A is 0.04; for G45U G53A it is 0.07.
The same measure for G45U G53U: 0.05; for G45U G53C: 0.03; for A46C G47A: 0.04.
The same measure for A46C G47U: 0.04; for A46C G47C: 0.02.
Regarding G44A G47U, the self-cleavage was 0.12.
The same measure for A46C: 0.09; for G44U G50C: 0.83.
The figure for G44U G50A is 0.58; for G44U G50U it is 0.97; for G44U G53A it is 0.75.
The figure for G44U G53U is 0.3; for G44U G53C it is 0.08.
